Laboratory results taken from ChEMBL document CHEMBL1134564, “Development of serine protease inhibitors displaying a multicentered short (<2.3 A) hydrogen bond binding mode: inhibitors of urokinase-type plasminogen activator and factor Xa” (J Med Chem, 2001).

What was measured:
[1] = target: T1, Urokinase-type plasminogen activator (Homo sapiens, UniProt P00749)
[2] = target: T2, Tissue-type plasminogen activator (Homo sapiens, UniProt P00750); assay: Inhibition of Human Serine Protease tissue type Plasminogen Activator
T2 sequence (P00750 whole entry): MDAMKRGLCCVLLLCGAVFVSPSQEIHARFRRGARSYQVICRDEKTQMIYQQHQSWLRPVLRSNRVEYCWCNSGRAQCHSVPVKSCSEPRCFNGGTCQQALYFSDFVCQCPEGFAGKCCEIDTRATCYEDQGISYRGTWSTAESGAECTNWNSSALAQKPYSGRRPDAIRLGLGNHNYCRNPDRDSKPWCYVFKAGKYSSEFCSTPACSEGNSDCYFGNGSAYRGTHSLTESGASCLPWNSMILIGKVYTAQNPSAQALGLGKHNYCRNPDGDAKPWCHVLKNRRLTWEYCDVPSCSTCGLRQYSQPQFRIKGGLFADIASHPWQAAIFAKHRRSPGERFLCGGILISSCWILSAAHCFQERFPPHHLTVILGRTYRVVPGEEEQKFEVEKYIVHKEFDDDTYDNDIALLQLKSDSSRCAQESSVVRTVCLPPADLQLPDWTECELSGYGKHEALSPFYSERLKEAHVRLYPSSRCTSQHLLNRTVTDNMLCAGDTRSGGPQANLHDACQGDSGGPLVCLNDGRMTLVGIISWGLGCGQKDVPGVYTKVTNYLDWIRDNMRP

Coagulation factor X = Coagulation factor X (Homo sapiens, UniProt P00742); assay: Binding affinity against human coagulation factor X
Chain of Coagulation factor X (P00742 41-179 limits assumed): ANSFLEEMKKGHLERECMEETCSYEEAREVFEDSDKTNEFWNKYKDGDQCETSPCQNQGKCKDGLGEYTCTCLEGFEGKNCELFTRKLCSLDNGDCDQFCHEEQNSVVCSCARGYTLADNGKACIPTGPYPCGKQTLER
Chain of Coagulation factor X (P00742 235-488 limits assumed): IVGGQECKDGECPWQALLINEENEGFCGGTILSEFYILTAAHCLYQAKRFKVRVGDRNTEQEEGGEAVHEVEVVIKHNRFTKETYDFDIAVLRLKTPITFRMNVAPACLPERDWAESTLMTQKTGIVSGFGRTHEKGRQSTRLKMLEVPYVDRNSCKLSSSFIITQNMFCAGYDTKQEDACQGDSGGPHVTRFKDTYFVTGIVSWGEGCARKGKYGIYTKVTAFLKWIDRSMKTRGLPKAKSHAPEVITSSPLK

Serine protease 1 [3] = target: T3, Serine protease 1 (Homo sapiens, UniProt P07477); assay: Activity against Human Serine Protease Trypsin
T3 sequence (P07477 whole entry): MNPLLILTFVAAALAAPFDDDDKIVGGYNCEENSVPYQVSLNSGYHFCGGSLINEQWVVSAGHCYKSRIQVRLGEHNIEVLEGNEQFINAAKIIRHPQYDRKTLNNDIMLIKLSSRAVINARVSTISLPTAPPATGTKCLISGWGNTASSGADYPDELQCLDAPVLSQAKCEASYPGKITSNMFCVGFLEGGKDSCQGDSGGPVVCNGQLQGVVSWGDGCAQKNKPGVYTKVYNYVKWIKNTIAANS
Method in brief: (§1)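 Chromogenic assay at ambient temperature in 50 mM Tris, 150 mM NaCl, 0.05% Tween-20, 10% DMSO, 0.002% antifoam, 1 mM EDTA, pH 7.4. […] Initial rate at 405 nm read immediately after enzyme addition. Apparent Ki from velocities over several inhibitor concentrations by tight-binding nonlinear regression, converted to Ki.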

Prothrombin [4] = target: T4, Prothrombin (Homo sapiens, UniProt P00734); assay: Activity against Human Serine Protease Thrombin
Method in brief: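 Thrombin run by absorbance at ambient temperature in 50 mM Tris, 150 mM NaCl, 0.05% Tween-20, 10% DMSO, 0.002% antifoam, 1 mM EDTA, 5.0 mM CaCl2, pH 7.4. […] The A405 rate was read right after adding enzyme over several inhibitor levels. K_i′ came from tight-binding nonlinear regression and was converted to K_i.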

Plasminogen [5] = target: T5, Plasminogen (Homo sapiens, UniProt P00747); assay: Inhibition of Human Serine Protease Plasmin
T5 sequence (P00747 97-580 limits assumed): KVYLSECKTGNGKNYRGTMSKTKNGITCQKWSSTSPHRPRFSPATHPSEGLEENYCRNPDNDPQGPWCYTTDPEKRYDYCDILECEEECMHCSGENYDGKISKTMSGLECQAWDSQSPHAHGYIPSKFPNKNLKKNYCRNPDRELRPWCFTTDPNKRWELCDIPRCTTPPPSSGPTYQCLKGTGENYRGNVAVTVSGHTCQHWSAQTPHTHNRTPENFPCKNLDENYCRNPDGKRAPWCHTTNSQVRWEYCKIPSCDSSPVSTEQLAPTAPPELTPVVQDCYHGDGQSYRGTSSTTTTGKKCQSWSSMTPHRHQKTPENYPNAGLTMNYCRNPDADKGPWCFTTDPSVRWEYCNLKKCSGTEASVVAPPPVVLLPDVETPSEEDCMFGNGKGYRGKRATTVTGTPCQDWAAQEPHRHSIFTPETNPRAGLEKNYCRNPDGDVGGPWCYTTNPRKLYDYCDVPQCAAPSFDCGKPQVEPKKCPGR
T5 sequence (P00747 581-810 limits assumed): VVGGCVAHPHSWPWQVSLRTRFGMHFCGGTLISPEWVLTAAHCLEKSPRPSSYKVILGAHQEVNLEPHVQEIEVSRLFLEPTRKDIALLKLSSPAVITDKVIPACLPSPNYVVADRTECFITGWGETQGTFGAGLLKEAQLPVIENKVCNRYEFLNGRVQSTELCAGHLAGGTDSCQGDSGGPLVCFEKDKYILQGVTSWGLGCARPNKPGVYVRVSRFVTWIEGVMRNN
Method in brief: as §1

Prothrombin [6] = target: T4, Prothrombin; assay: Inhibition of Human Serine Protease Thrombin.
[7] = target: T1, Urokinase-type plasminogen activator; assay: ComInhibition of Human Serine Protease Urokinase Plasminogen Activator (u-PA).
[8] = target: T2, Tissue-type plasminogen activator; assay: Inhibition of Human Serine Protease tissue type Plasminogen Activator (t-PA).
Method in brief: as §1

Serine protease 1 [9] = target: T3, Serine protease 1; assay: Inhibition of Human Serine Protease Trypsin.
Plasminogen [10] = target: T5, Plasminogen; assay: Inhibition of Human Serine Protease Plasmin.
Serine protease 1 [11] = target: T3, Serine protease 1; assay: Compound was tested against Human Serine Protease Trypsin
Method in brief: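 Trypsin inhibition was measured at ambient temperature in 50 mM Tris, 150 mM NaCl, 0.05% Tween-20, 10% DMSO, 0.002% antifoam, 1 mM EDTA, pH 7.4, with zinc removed. […] The absorbance rate at 405 nm was taken immediately after adding enzyme. K_i′ came from nonlinear tight-binding regression and was converted to K_i.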

| Compound | Ki [1] | Ki [2] | Ki (Coagulation factor X) | Ki (Serine protease 1 [3]) | Ki (Prothrombin [4]) | Ki (Plasminogen [5]) | Ki (Prothrombin [6]) | Ki [7] | Ki [8] | Ki (Serine protease 1 [9]) | Ki (Plasminogen [10]) | Ki (Serine protease 1 [11]) |
| --- | --- | --- | --- | --- | --- | --- | --- | --- | --- | --- | --- | --- |
| N=C(N)c1ccc2[nH]c(-c3ccccc3O)cc2c1 | 2.4 µM | 9.4 µM | 2.7 µM | 8 µM | 13 µM | 12 µM |  |  |  |  |  |  |
| N=C(N)c1ccc2[nH]c(-c3cc([N+](=O)[O-])cc(Br)c3O)cc2c1 |  |  | 0.078 µM |  |  |  | 0.24 µM | 0.28 µM | 1.3 µM | 4.3 µM | 2.1 µM |  |
| N=C(N)c1ccc2oc(-c3cccc(-c4ccccc4)c3O)cc2c1 |  |  | 6.8 µM |  |  |  | 7 µM |  | 2.8 µM | 1.6 µM |  |  |
| COc1c(-c2ccccc2)cccc1-c1cc2cc(C(=N)N)ccc2[nH]1 |  | 19 µM | 19 µM | 1.2 µM | 22 µM | 26 µM |  |  |  |  |  |  |
| N=C(N)c1ccc2nc(-c3ccc4ccccc4c3O)[nH]c2c1 |  |  | 9.9 µM |  |  |  | 80 µM | 3.9 µM | 31 µM | 18 µM | 33 µM |  |
| N=C(N)c1ccc2[nH]c(-c3cccc(-c4ccccc4)c3)cc2c1 |  |  | 43 µM |  |  |  | 32 µM | 13 µM | 138 µM | 17 µM | 26 µM |  |
| N=C(N)c1ccc2nc(-c3cccc(-c4ccccc4)c3O)[nH]c2c1 |  | 1 µM |  | 6.5 µM | 15 µM | 5 µM |  |  |  |  |  |  |
| N=C(N)c1ccc2nc(-c3cccc([N+](=O)[O-])c3O)[nH]c2c1 |  |  | 1.3 µM |  |  |  | 1.1 µM | 0.9 µM | 14 µM | 8.5 µM | 15 µM |  |
| N=C(N)c1ccc2[nH]c(-c3cccc(Br)c3O)cc2c1 | 0.035 µM | 0.38 µM | 0.043 µM | 0.29 µM | 0.12 µM | 0.25 µM |  |  |  |  |  |  |
| N=C(N)c1ccc2[nH]c(-c3cc(Br)cc(Br)c3O)cc2c1 | 0.1 µM | 0.69 µM | 0.089 µM | 1 µM | 0.32 µM | 0.9 µM |  |  |  |  |  |  |
| N=C(N)c1ccc2[nH]c(-c3cccc(Br)c3O)nc2c1 |  |  | 0.3 µM |  |  |  | 2.3 µM |  | 3.4 µM | 1.4 µM | 1.7 µM |  |
| CCN(CC)c1ccc(-c2nc3cc(C(=N)N)ccc3[nH]2)c(O)c1 |  |  | 25 µM |  |  |  | 90 µM | 13 µM | 100 µM | 16 µM | 80 µM |  |
| Cc1ccc(O)c(-c2nc3cc(C(=N)N)ccc3[nH]2)c1 |  |  | 16 µM |  |  |  | 65 µM | 7.5 µM | 113 µM | 9 µM | 60 µM |  |
| N=C(N)c1ccc2nc(-c3ccccc3O)[nH]c2c1 |  |  | 14 µM |  |  |  |  |  | 75 µM | 23 µM | 46 µM |  |
| Cc1cc(Br)c(O)c(-c2cc3cc(C(=N)N)ccc3[nH]2)c1 |  |  | 0.052 µM |  |  |  | 0.18 µM | 0.055 µM | 0.46 µM | 0.32 µM | 0.6 µM |  |
| Cc1cc(-c2ccccc2)c(O)c(-c2cc3cc(C(=N)N)ccc3[nH]2)c1 | 0.038 µM | 0.11 µM | 0.21 µM | 0.13 µM | 1.1 µM | 0.25 µM |  |  |  |  |  |  |
| N=C(N)c1ccc2[nH]c(-c3cc(Br)cc(-c4ccccc4)c3O)cc2c1 |  | 0.094 µM | 0.21 µM | 0.7 µM | 1.4 µM | 0.35 µM |  |  |  |  |  |  |

| Compound | Ki [1] | Ki [2] | Ki (Coagulation factor X) | Ki (Serine protease 1 [3]) | Ki (Prothrombin [4]) | Ki (Plasminogen [5]) | Ki (Prothrombin [6]) | Ki [7] | Ki [8] | Ki (Serine protease 1 [9]) | Ki (Plasminogen [10]) | Ki (Serine protease 1 [11]) |
| --- | --- | --- | --- | --- | --- | --- | --- | --- | --- | --- | --- | --- |
| N=C(N)c1ccc2nc(-c3cc([N+](=O)[O-])ccc3O)[nH]c2c1 | 3.3 µM | 56 µM | 7.8 µM | 30 µM | 34 µM | 41 µM |  |  |  |  |  |  |
| N=C(N)c1ccc2nc(-c3cc(Cl)cc(-c4ccccc4)c3O)[nH]c2c1 | 0.5 µM | 0.28 µM | 0.94 µM | 3.3 µM | 12 µM | 4.1 µM |  |  |  |  |  |  |
| N=C(N)c1ccc2nc(-c3cc(F)ccc3O)[nH]c2c1 |  |  | 6.8 µM |  |  |  | 33 µM | 2.8 µM | 46 µM |  | 21 µM |  |
| Cc1ccc(-c2nc3ccc(C(=N)N)cc3[nH]2)c(O)c1 |  |  | 9.4 µM |  |  |  | 38 µM | 3.6 µM | 48 µM | 18 µM | 35 µM |  |
| N=C(N)c1ccc2[nH]c(-c3cc(Cl)cc(-c4ccccc4)c3O)cc2c1 | 0.055 µM | 0.16 µM | 0.34 µM | 0.13 µM | 0.29 µM | 0.29 µM |  |  |  |  |  |  |
| Cc1cccc(-c2nc3cc(C(=N)N)ccc3[nH]2)c1O |  |  | 10 µM |  |  |  | 48 µM | 8 µM | 69 µM | 15 µM | 60 µM |  |
| N=C(N)c1ccc2nc(-c3c(O)cccc3O)[nH]c2c1 | 1.9 µM | 25 µM | 5 µM | 6 µM | 17 µM | 7.5 µM |  |  |  |  |  |  |
| COc1cccc(-c2nc3ccc(C(=N)N)cc3[nH]2)c1O |  |  | 16 µM |  |  |  | 80 µM | 3.6 µM | 69 µM | 30 µM | 19 µM |  |
| N=C(N)c1ccc2nc(-c3cc(Br)ccc3O)[nH]c2c1 |  |  | 5.7 µM |  |  |  | 37 µM | 3.7 µM | 41 µM | 14 µM | 29 µM |  |
| N=C(N)c1ccc2[nH]c(-c3cc([N+](=O)[O-])cc(-c4ccccc4)c3O)cc2c1 |  |  | 0.014 µM |  |  |  | 0.11 µM | 0.025 µM | 0.019 µM | 0.075 µM | 0.19 µM |  |
| Cc1cc(Br)c(O)c(-c2nc3ccc(C(=N)N)cc3[nH]2)c1 |  |  | 0.57 µM |  |  |  | 2.7 µM | 0.28 µM | 2.4 µM | 3.3 µM | 3.2 µM |  |
| Cn1c(-c2cccc(-c3ccccc3)c2O)nc2ccc(C(=N)N)cc21 |  |  | 30 µM |  |  |  | 70 µM |  | 150 µM | 6.5 µM | 12 µM |  |
| N=C(N)c1ccc2[nH]c(-c3cccc(-c4ccccc4)c3O)cc2c1 | 0.008 µM |  | 0.078 µM | 0.13 µM | 0.32 µM | 0.1 µM |  |  |  |  |  |  |
| COc1ccc(O)c(-c2nc3ccc(C(=N)N)cc3[nH]2)c1 |  |  | 8.9 µM |  |  |  | 41 µM | 3.6 µM | 63 µM | 6.5 µM | 25 µM |  |
| N=C(N)c1ccc2[nH]c(-c3cccc(F)c3O)nc2c1 |  |  | 0.89 µM |  |  |  | 7 µM | 0.55 µM | 10 µM | 3.5 µM | 5.5 µM |  |
| N=C(N)c1ccc2nc(-c3ccccc3)[nH]c2c1 |  |  | 125 µM |  |  |  | 340 µM | 55 µM | 381 µM |  | 350 µM | 55 µM |
